How the values were obtained:
[1] = molecular target: Protein farnesyltransferase (Rattus norvegicus, UniProt Q02293+Q04631); experiment: In vitro inhibitory activity against Farnesyltransferase (FTase); format: protein-complex assay
In short: (§1)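 Compounds were generally tested once, with some tested at n = 2, 4 or 8. Enzyme values are IC50 and cellular values are EC50 (nM). Stated assay reliability is ±50% for the in vitro assay and ±50–100% for the cellular assay. A 3-fold difference is treated as significant.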

Rattus norvegicus [2] = species: Rattus norvegicus; experiment: Inhibitory activity against whole cell Ras prenylation; format: functional; in short: as §1
Rattus norvegicus [3] = species: Rattus norvegicus; experiment: Inhibitory activity against whole cell Ras prenylation at a concentration of 1000 nM; format: functional
Rattus norvegicus [4] = species: Rattus norvegicus; experiment: Inhibitory activity against whole cell Ras prenylation at a concentration of 300 nM; format: functional
Rattus norvegicus [5] = species: Rattus norvegicus; experiment: Inhibitory activity against whole cell Ras prenylation at a concentration of 50 nM; format: functional

CSCC[C@H](NC(=O)c1ccc(CN(CCC2CCCCC2)C(C)=O)cc1-c1ccccc1C)C(=O)O
IC50 [1]: 2.9 nM | EC50 (Rattus norvegicus [2]): > 1000 nM

CSCC[C@H](NC(=O)c1ccc(CN[C@H](C)CC2CCCCC2)cc1-c1ccccc1C)C(=O)O
IC50 [1]: 0.7 nM | EC50 (Rattus norvegicus [2]): > 1000 nM

CSCC[C@H](NC(=O)c1ccc(CN[C@H](CO)Cc2ccccc2)cc1-c1ccccc1C)C(=O)O
IC50 [1]: 4.6 nM

CSCC[C@H](NC(=O)c1ccc(CNC(CC2CCCCC2)CC2CCCCC2)cc1-c1ccccc1C)C(=O)O
IC50 [1]: 0.25 nM | inhibition at 1 µM (Rattus norvegicus [3]): 75%

CSCC[C@H](NC(=O)c1ccc(CN[C@H](CO)CC2CCCCC2)cc1-c1ccccc1)C(=O)O
IC50 [1]: 8 nM

CCSC[C@H](CC1CCCCC1)NCc1ccc(C(=O)N[C@@H](CCSC)C(=O)O)c(-c2ccccc2C)c1
IC50 [1]: 0.2 nM | EC50 (Rattus norvegicus [2]): 4.4 nM

CSCC[C@H](NC(=O)c1ccc(CN[C@@H](CO)CC2CCCCC2)cc1-c1ccccc1C)C(=O)O
IC50 [1]: 12 nM

CSCC[C@H](NC(=O)c1ccc(CN(CCC2CCCCC2)C(=O)c2ccccc2)cc1-c1ccccc1C)C(=O)O
IC50 [1]: 1.1 nM | EC50 (Rattus norvegicus [2]): > 1000 nM

CC[C@H](CC1CCCCC1)NCc1ccc(C(=O)N[C@@H](CCSC)C(=O)O)c(-c2ccccc2C)c1
IC50 [1]: 0.7 nM | EC50 (Rattus norvegicus [2]): > 1000 nM

CSCC[C@H](NC(=O)c1ccc(CN[C@H](/C=C/CC(C)C)CC2CCCCC2)cc1-c1ccccc1C)C(=O)O
IC50 [1]: 0.22 nM

CSCC[C@H](NC(=O)c1ccc(CN[C@H](CSC2CCCCC2)CC2CCCCC2)cc1-c1ccccc1C)C(=O)O
IC50 [1]: 0.41 nM | inhibition at 1 µM (Rattus norvegicus [3]): 80%

CSCC[C@H](NC(=O)c1ccc(CN[C@H](CCCC(C)C)CC2CCCCC2)cc1-c1ccccc1C)C(=O)O
IC50 [1]: 0.28 nM | EC50 (Rattus norvegicus [2]): 52 nM

CSCC[C@H](NC(=O)c1ccc(CN[C@H](CO)C2CCCCC2)cc1-c1ccccc1C)C(=O)O
IC50 [1]: 4 nM

CCCC[C@H](CC1CCCCC1)NCc1ccc(C(=O)N[C@@H](CCSC)C(=O)O)c(-c2ccccc2C)c1
IC50 [1]: 0.46 nM | EC50 (Rattus norvegicus [2]): 4.3 nM

CSCC[C@H](NC(=O)c1ccc(CN[C@H](CSc2ccccc2)CC2CCCCC2)cc1-c1ccccc1C)C(=O)O
IC50 [1]: 0.2 nM | EC50 (Rattus norvegicus [2]): 12 nM

CSCC[C@H](NC(=O)c1ccc(CNCCC2CCCCC2)cc1-c1ccccc1C)C(=O)O
IC50 [1]: 0.17 nM | EC50 (Rattus norvegicus [2]): 200 nM

CCS(=O)(=O)C[C@H](CC1CCCCC1)NCc1ccc(C(=O)N[C@@H](CCS(C)(=O)=O)C(=O)O)c(-c2ccccc2C)c1
IC50 [1]: 1.2 nM | inhibition at 1 µM (Rattus norvegicus [3]): 63%

CSCC[C@H](NC(=O)c1ccc(CN(CCC2CCCCC2)Cc2ccccc2)cc1-c1ccccc1C)C(=O)O
IC50 [1]: 3.5 nM | EC50 (Rattus norvegicus [2]): > 1000 nM

CSCC[C@H](NC(=O)c1ccc(CN(CCC2CCCCC2)C(=O)OC(C)(C)C)cc1-c1ccccc1C)C(=O)O
IC50 [1]: 0.17 nM | EC50 (Rattus norvegicus [2]): 160 nM

CSCC[C@H](NC(=O)c1ccc(CN[C@H](CO)CC2CCCCC2)cc1-c1ccccc1C)C(=O)O
IC50 [1]: 0.16 nM | EC50 (Rattus norvegicus [2]): 190 nM

CSCC[C@H](NC(=O)c1ccc(CN[C@@H](CO)C2CCCCC2)cc1-c1ccccc1C)C(=O)O
IC50 [1]: 10 nM

CCSC[C@H](CC1CCCCC1)NCc1ccc(C(=O)N[C@@H](CCS(C)(=O)=O)C(=O)O)c(-c2ccccc2C)c1
inhibition at 0.3 µM (Rattus norvegicus [4]): 34% | IC50 [1]: 1 nM

CSCC[C@H](NC(=O)c1ccc(CN(C)CCC2CCCCC2)cc1-c1ccccc1C)C(=O)O
IC50 [1]: 0.87 nM | EC50 (Rattus norvegicus [2]): 12 nM

CSCC[C@H](NC(=O)c1ccc(CN[C@H](CSC(C)(C)C)CC2CCCCC2)cc1-c1ccccc1C)C(=O)O
IC50 [1]: 0.6 nM | EC50 (Rattus norvegicus [2]): 2.8 nM

COC[C@H](CC1CCCCC1)NCc1ccc(C(=O)N[C@@H](CCSC)C(=O)O)c(-c2ccccc2C)c1
inhibition at 0.3 µM (Rattus norvegicus [4]): 47% | IC50 [1]: 0.66 nM

CCS(=O)(=O)C[C@H](CC1CCCCC1)NCc1ccc(C(=O)N[C@@H](CCSC)C(=O)O)c(-c2ccccc2C)c1
inhibition at 0.05 µM (Rattus norvegicus [5]): 59% | IC50 [1]: 0.14 nM

CSCC[C@H](NC(=O)c1ccc(CN[C@H](CSc2ccccc2C)CC2CCCCC2)cc1-c1ccccc1C)C(=O)O
IC50 [1]: 0.42 nM | inhibition at 1 µM (Rattus norvegicus [3]): 77%
